According to ChEMBL document CHEMBL3785077 (J Med Chem, 2016):
Calls of active or inactive are those of the source. The calls are words filed in the database; no cut-off is given here.

Key:
[1] = target: Cholinesterase (Equus caballus) (UniProt P81908); test: (§1) Pseudo-irreversible inhibition of equine serum butyrylcholinesterase assessed as apparent affinity between enzyme and inhibitor at equilibrium state using p-nitrophenyl butyrate as substrate preincubated for 5 to 40 mins followed by substrate addition by double reciprocal plot analysis
[2] = target: Cholinesterase (Equus caballus) (UniProt P81908); test: Pseudo-irreversible inhibition of equine serum butyrylcholinesterase assessed as decarbamoylation rate using […] as substrate preincubated for 1 hr followed by 1000 fold dilution
How it was run: (§2)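 Enzyme incubated 1 h with inhibitor at a fully inhibiting concentration, then diluted 1:1000 in assay buffer. Activity measured by Ellman assay at various times after dilution, with uninhibited enzyme treated the same way as control. First-order fit of activity recovery gives k4.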

[3] = target: Cholinesterase (Equus caballus) (UniProt P81908); test: Pseudo-irreversible inhibition of equine serum butyrylcholinesterase assessed as carbamoylation rate of inhibitor from reversible enzyme inhibitor complex to carbamoylated enzyme using p-nitrophenyl butyrate as substrate preincubated for 5 to 40 mins followed by substrate addition by double reciprocal plot analysis
Acetylcholinesterase [4] = target: T1, Acetylcholinesterase (Homo sapiens, UniProt P22303); test: Inhibition of human acetylcholinesterase using […] as substrate at 500 uM preincubated for 4.5 mins followed by substrate addition measured after 2.5 mins by Ellman's spectrophotometric method
Cholinesterase [5] = target: T2, Cholinesterase (Equus caballus, UniProt P81908); test: Inhibition of equine serum butyrylcholinesterase using […] as substrate preincubated for 4.5 mins followed by substrate addition measured after 2.5 mins by Ellman's spectrophotometric method
How it was run: (§3)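 Ellman assay at 25 °C in phosphate buffer pH 8.0. Enzyme (AChE from human erythrocytes, BChE from equine or human serum; 2.5 units/mL stock with 2 mg/mL BSA) and DTNB (0.3 mM in assay) preincubated with compound from ethanol stocks (1 nM−1 mM in assay). Acetyl- or butyrylthiocholine added (452 μM in assay), absorbance at 412 nm after 2.5 min. Ethanol control, triplicates, IC50 from activity vs log concentration.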

[6] = target: Cholinesterase (Equus caballus) (UniProt P81908); test: as §1, with “assessed as ratio of carbamoylation rate of inhibitor to apparent affinity” for “assessed as apparent affinity”
Acetylcholinesterase [7] = target: T1, Acetylcholinesterase; test: Inhibition of human acetylcholinesterase using […] as substrate preincubated for 30 mins followed by substrate addition measured after 2.5 mins by Ellman's spectrophotometric method
How it was run: as §3, with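 “assay).” for “assay). Acetyl- or butyrylthiocholine added (452 μM in assay), absorbance at 412 nm after 2.5 min.”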

Cholinesterase [8] = target: T2, Cholinesterase; test: Inhibition of equine serum butyrylcholinesterase using […] as substrate preincubated for 30 mins followed by substrate addition measured after 2.5 mins by Ellman's spectrophotometric method
How it was run: as §3, with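 “assay).” for “assay). Acetyl- or butyrylthiocholine added (452 μM in assay), absorbance at 412 nm after 2.5 min.”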

Acetylcholinesterase [9] = target: T1, Acetylcholinesterase; test: Inhibition of human acetylcholinesterase using […] as substrate at 50 uM preincubated for 4.5 mins followed by substrate addition measured after 2.5 mins by Ellman's spectrophotometric method
[10] = Antioxidant activity assessed as trolox equivalents of AAPH radical scavenging activity preincubated for 15 mins followed by AAPH addition measured every 60 secs for 90 mins by ORAC assay; format: physicochemical; details: 1.5 h
How it was run: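 ORAC-FL: compound (1−5 μM) with fluorescein (300 nM final) in 75 mM phosphate buffer pH 7.4, 15 min at 37 °C, then AAPH (12 mM final). Fluorescence read every 60 s for 90 min (ex 485/em 535 nm). […] Samples in quadruplicate, ≥4 independent runs.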

HT-22 [11] = test: Neuroprotective activity against glutamate-induced oxycytotic cell death in mouse HT22 cells assessed as cell viability at 5 to 25 uM after 24 hrs by MTT assay; format: functional, cell-based
How it was run: (§4)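 Murine hippocampal HT-22 cells in high-glucose DMEM with 10% heat-inactivated FCS, 37 °C, 5% CO2. […] MTT 3 h, SDS lysis, absorbance at 560 nm, viability as % of untreated cells.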

Acetylcholinesterase [12] = target: T1, Acetylcholinesterase; test: Inhibition of human acetylcholinesterase using […] as substrate at 100 uM preincubated for 4.5 mins followed by substrate addition measured after 2.5 mins by Ellman's spectrophotometric method
[13] = Neurotoxicity against mouse HT22 cells assessed as cell viability up to 10 uM after 24 hrs by MTT assay; format: toxicity, cell-based, HT-22; details: read-out: Activity; how it was run: as §4
[14] = target: Cholinesterase (Equus caballus) (UniProt P81908); test: Pseudo-irreversible inhibition of equine serum butyrylcholinesterase assessed as half life for carbamoylated enzyme using […] as substrate preincubated for 1 hr followed by 1000 fold dilution; how it was run: as §2
HT-22 [15] = test: Neuroprotective activity against glutamate-induced oxycytotic cell death in mouse HT22 cells assessed as cell viability at 5 uM after 24 hrs by MTT assay; format: functional, cell-based
How it was run: (§5)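 Murine hippocampal HT-22 cells in high-glucose DMEM with 10% heat-inactivated FCS, 37 °C, 5% CO2. […] MTT (4 mg/mL in PBS, diluted 1:10 in medium) for 3 h, lysis in 10% SDS pH 4.1, absorbance 560 nm; viability as % of untreated cells.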

HT-22 [16] = test: Neuroprotective activity against glutamate-induced oxycytotic cell death in mouse HT22 cells assessed as cell viability at 25 uM after 24 hrs by MTT assay; format: functional, cell-based
How it was run: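 Murine hippocampal HT-22 cells in high-glucose DMEM with 10% heat-inactivated FCS, 37 °C, 5% CO2. MTT (4 mg/mL in PBS, diluted 1:10 in medium) for 3 h, lysis in 10% SDS pH 4.1, absorbance 560 nm; viability as % of untreated cells.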

HT-22 [17] = test: Neuroprotective activity against glutamate-induced oxycytotic cell death in mouse HT22 cells assessed as cell viability at 1 uM after 24 hrs by MTT assay; format: functional, cell-based; how it was run: as §5
[18] = Neurotoxicity against mouse HT22 cells assessed as cell viability at 1 and 5 uM after 24 hrs by MTT assay; format: toxicity, cell-based; details: ht-22, 24 h
How it was run: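 HT-22 murine hippocampal cells grown in high-glucose DMEM plus 10% heat-inactivated FCS at 37 °C, 5% CO2. After 24 h culture in plates, treated 24 h with compound (DMSO ≤0.1% final) without glutamate. Viability read by MTT (3 h), SDS lysis buffer pH 4.1, absorbance at 560 nm, given as percent of untreated control.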

Acetylcholinesterase [19] = target: T1, Acetylcholinesterase; test: Inhibition of human acetylcholinesterase using […] as substrate preincubated for 4.5 mins followed by substrate addition measured after 2.5 mins by Ellman's spectrophotometric method; how it was run: as §3
Acetylcholinesterase [20] = target: T1, Acetylcholinesterase; test: Inhibition of human acetylcholinesterase using […] as substrate at 10 uM preincubated for 4.5 mins followed by substrate addition measured after 2.5 mins by Ellman's spectrophotometric method
[21] = Neurotoxicity against mouse HT22 cells assessed as decrease in cell viability at 25 uM after 24 hrs by MTT assay; format: toxicity, cell-based; details: ht-22, 24 h; how it was run: as §4
Cholinesterase [22] = target: Cholinesterase (Homo sapiens, UniProt P06276); test: Inhibition of human butyrylcholinesterase using […] as substrate preincubated for 30 mins followed by substrate addition measured after 2.5 mins by Ellman's spectrophotometric method; how it was run: as §3
Chain of Cholinesterase (Homo sapiens, UniProt P06276) (P06276 whole entry): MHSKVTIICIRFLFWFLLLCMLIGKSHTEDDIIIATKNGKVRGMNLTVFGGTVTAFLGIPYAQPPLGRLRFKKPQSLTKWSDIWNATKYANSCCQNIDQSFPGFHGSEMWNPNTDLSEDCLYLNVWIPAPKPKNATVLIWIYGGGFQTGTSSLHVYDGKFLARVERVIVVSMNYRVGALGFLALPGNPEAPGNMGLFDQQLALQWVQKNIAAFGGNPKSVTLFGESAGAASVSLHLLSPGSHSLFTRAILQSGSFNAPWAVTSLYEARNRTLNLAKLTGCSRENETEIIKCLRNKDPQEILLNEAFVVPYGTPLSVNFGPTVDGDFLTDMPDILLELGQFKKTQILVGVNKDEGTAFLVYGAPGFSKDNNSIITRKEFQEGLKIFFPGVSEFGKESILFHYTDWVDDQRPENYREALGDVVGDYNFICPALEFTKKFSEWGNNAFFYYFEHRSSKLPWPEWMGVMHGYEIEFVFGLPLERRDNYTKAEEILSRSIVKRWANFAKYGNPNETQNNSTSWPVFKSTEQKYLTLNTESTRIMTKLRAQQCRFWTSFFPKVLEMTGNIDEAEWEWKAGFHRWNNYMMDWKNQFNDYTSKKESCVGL

T1 sequence (P22303 whole entry): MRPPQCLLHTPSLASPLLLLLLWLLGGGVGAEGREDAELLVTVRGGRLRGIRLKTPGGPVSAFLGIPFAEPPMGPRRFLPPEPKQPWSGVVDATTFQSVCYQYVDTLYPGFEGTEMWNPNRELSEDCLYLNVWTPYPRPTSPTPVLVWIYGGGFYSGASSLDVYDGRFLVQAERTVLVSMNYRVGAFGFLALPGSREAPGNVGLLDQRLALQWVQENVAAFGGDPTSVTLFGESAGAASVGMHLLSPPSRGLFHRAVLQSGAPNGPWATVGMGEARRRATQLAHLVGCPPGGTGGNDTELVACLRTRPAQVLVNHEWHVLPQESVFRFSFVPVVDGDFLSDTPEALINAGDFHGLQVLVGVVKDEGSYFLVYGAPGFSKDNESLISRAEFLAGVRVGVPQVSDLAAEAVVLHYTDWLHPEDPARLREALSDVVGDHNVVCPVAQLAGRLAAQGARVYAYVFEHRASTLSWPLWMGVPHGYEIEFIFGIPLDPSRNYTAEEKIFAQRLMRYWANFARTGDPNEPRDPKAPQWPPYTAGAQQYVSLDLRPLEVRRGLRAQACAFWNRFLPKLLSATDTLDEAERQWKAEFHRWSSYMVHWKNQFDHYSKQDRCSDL
Chain of Cholinesterase (Equus caballus) (P81908 whole entry): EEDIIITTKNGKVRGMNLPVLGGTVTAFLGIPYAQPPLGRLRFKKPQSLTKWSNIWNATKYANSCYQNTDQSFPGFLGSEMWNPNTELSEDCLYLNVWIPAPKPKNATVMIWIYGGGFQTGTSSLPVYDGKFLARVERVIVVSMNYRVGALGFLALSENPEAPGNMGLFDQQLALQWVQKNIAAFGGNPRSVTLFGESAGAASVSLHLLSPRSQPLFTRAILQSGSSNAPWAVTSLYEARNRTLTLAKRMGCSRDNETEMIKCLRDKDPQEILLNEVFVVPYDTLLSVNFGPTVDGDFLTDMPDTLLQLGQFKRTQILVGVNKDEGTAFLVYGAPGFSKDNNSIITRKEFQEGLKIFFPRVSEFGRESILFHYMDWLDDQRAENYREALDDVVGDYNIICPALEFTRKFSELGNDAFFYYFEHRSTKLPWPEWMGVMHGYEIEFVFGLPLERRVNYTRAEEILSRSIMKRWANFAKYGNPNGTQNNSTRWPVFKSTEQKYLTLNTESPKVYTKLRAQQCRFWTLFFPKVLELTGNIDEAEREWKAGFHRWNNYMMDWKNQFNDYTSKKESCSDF
T2 sequence (P81908 whole entry): as above

SMILES: CNC(=O)Oc1ccc2c(c1)[C@]1(C)CCN(C)[C@@H]1N2C
- K [1]: 280 nM
- K [2]: 0.25 h⁻¹
- K [3]: 0.3 min⁻¹

SMILES: CN1Cc2cc(O)ccc2N(C)C1c1ccccc1Cl (stereo not given)
- inhibition (Acetylcholinesterase [4]): 60%
- IC50 (Cholinesterase [5]): 56 µM

SMILES: CCCCCCCNC(=O)Oc1ccc2c(c1)CN(C)C(c1ccc(F)cc1)N2C (stereo not given)
- K [1]: 24.5 nM
- Ratio [6]: 5.71 µM⁻¹ min⁻¹
- IC50 (Acetylcholinesterase [7]): 1.61 µM
- K [3]: 0.14 min⁻¹
- IC50 (Cholinesterase [8]): 0.044 µM

SMILES: CN1Cc2cc(O)ccc2N(C)C1c1ccc2ccccc2c1 (stereo not given)
- inhibition (Acetylcholinesterase [9]): 9%
- IC50 (Cholinesterase [5]): 16.5 µM

SMILES: COc1cccc(C2N(C)Cc3cc(O)ccc3N2C)c1 (stereo not given)
- inhibition (Acetylcholinesterase [4]): 61%
- IC50 (Cholinesterase [5]): 7.8 µM

SMILES: Oc1ccc2nc(-c3ccccc3)ncc2c1
- inhibition (Acetylcholinesterase [4]): 20%
- IC50 (Cholinesterase [5]): 98.1 µM

SMILES: CCCCCCCNC(=O)Oc1ccc2c(c1)CN(C)C(c1ccccc1)N2C (stereo not given)
- Activity [10]: 0.2 equiv
- K [1]: 226 nM
- Ratio [6]: 0.57 µM⁻¹ min⁻¹
- K [2]: 0.14 h⁻¹
- K [3]: 0.13 min⁻¹
- IC50 (Cholinesterase [8]): 0.106 µM
- Activity (HT-22 [11]): Active
- inhibition (Acetylcholinesterase [12]): 4%
- viability at 24 h [13]: > 80%
- T1/2 [14]: 5 h

SMILES: CN1c2ccc(O)cc2CN(Cc2ccccc2)C1c1ccccc1 (stereo not given)
- Activity [10]: 3.9 equiv
- Activity (HT-22 [15]): Active
- Activity (HT-22 [16]): inactive
- Activity (HT-22 [17]): Active
- inhibition (Acetylcholinesterase [9]): 16%
- Activity [18]: Non-toxic
- IC50 (Cholinesterase [5]): 14.8 µM

SMILES: CN1Cc2cc(O)ccc2N(C)C1c1ccccc1 (stereo not given)
- Activity [10]: 3 equiv
- IC50 (Acetylcholinesterase [19]): 327 µM
- Activity (HT-22 [15]): Active
- Activity [18]: Non-toxic
- IC50 (Cholinesterase [5]): 39.9 µM

SMILES: CCCCCCCNC(=O)Oc1ccc2c(c1)CN(Cc1ccccc1)C(c1ccccc1)N2C (stereo not given)
- Activity [10]: 1.7 equiv
- inhibition (Acetylcholinesterase [20]): 17%
- IC50 (Cholinesterase [8]): 0.034 µM
- Activity (HT-22 [11]): Active
- Activity [21]: Non-toxic
- viability at 24 h [13]: > 80%

SMILES: CCCCCCCNC(=O)Oc1ccc2c(c1)CN(C)C(c1cccc3ccccc13)N2C (stereo not given)
- K [1]: 15.6 nM
- Ratio [6]: 1.92 µM⁻¹ min⁻¹
- inhibition (Acetylcholinesterase [20]): 8%
- K [3]: 0.03 min⁻¹
- IC50 (Cholinesterase [8]): 36.2 µM

SMILES: CCCCCCCNC(=O)Oc1ccc2c(c1)CN(C)C(c1ccc(OC)cc1)N2C (stereo not given)
- Activity [10]: 0.5 equiv
- K [1]: 1200 nM
- Ratio [6]: 0.2 µM⁻¹ min⁻¹
- K [3]: 0.24 min⁻¹
- IC50 (Cholinesterase [8]): 0.875 µM
- Activity (HT-22 [11]): Active
- inhibition (Acetylcholinesterase [12]): 14%
- viability at 24 h [13]: > 80%

SMILES: COc1ccc(C2N(C)Cc3cc(O)ccc3N2C)cc1 (stereo not given)
- Activity [10]: 3.7 equiv
- IC50 (Acetylcholinesterase [19]): 104 µM
- Activity (HT-22 [15]): Active
- Activity (HT-22 [16]): inactive
- Activity [18]: Non-toxic
- IC50 (Cholinesterase [5]): 39.5 µM

SMILES: CN1Cc2cc(O)ccc2N(C)C1c1cccs1 (stereo not given)
- Activity [10]: 3.4 equiv
- IC50 (Acetylcholinesterase [19]): 226 µM
- Activity (HT-22 [15]): Active
- Activity [18]: Non-toxic
- IC50 (Cholinesterase [5]): 63.2 µM

SMILES: CCCCCCCNC(=O)Oc1ccc2c(c1)CN(C)C(c1cccs1)N2C (stereo not given)
- Activity [10]: 0.2 equiv
- K [1]: 14.3 nM
- Ratio [6]: 9.79 µM⁻¹ min⁻¹
- K [2]: 0.14 h⁻¹
- K [3]: 0.14 min⁻¹
- IC50 (Cholinesterase [22]): 0.013 µM
- IC50 (Cholinesterase [8]): 0.014 µM
- Activity (HT-22 [11]): Active
- inhibition (Acetylcholinesterase [12]): 0%
- viability at 24 h [13]: > 80%
- T1/2 [14]: 5 h

SMILES: CCCCCCCNC(=O)Oc1ccc2c(c1)CN(C)C(c1cc[nH]c1)N2C (stereo not given)
- IC50 (Acetylcholinesterase [7]): 0.852 µM
- IC50 (Cholinesterase [8]): 0.023 µM

SMILES: CN1Cc2cc(O)ccc2N(C)C1c1ccsc1 (stereo not given)
- inhibition (Acetylcholinesterase [4]): 52%
- IC50 (Cholinesterase [5]): 194 µM

SMILES: CN1Cc2cc(O)ccc2N(C)C1c1cccnc1 (stereo not given)
- inhibition (Acetylcholinesterase [4]): 61%
- IC50 (Cholinesterase [5]): 70.7 µM
